The values that follow come from ChEMBL document CHEMBL3085651, “Anti-cancer evaluation of carboxamides of furano-sesquiterpene carboxylic acids from the soft coral Sinularia kavarattiensis” (Bioorg Med Chem Lett, 2013).

The subject of one experiment is DU-145. Briefly: Cytotoxicity against human DU145 cells assessed as cell viability after 48 hrs by MTT assay. It is filed as functional, cell-based. To be noted: DU-145, 48 h. The method in brief: (§1)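 DU145 and MCF-7 cells grown in MEM with non-essential amino acids, 1 mM sodium pyruvate, […] bovine insulin and 10% FBS at 37 °C, 5% CO2. Cells were seeded at 1 × 10^4 per well in 96-well plates and treated at varied concentrations for 48 h. MTT reduction was measured over 1 h, with DMSO-solubilized formazan read by absorbance. IC50 is mean ± SD, n = 3 independent experiments.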
For orientation: Tetrazolium dyes change colour on reduction, which living cells bring about.

For another experiment, the system named is THP-1. Briefly: Cytotoxicity against human THP1 cells assessed as cell viability after 48 hrs by MTT assay. It is filed as functional, cell-based. To be noted: THP-1, 48 h. A digest of the protocol: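 THP-1 cells cultured in RPMI-1640 containing 2-mercaptoethanol and 10% FBS, humidified 5% CO2, 37 °C. They were seeded at 1 × 10^4 cells per well in 96-well plates and incubated with graded compound concentrations for 48 h. MTT was added for the final 1 h, and formazan was dissolved in DMSO for absorbance reading. IC50 is mean ± SD of three independent experiments.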

In a further experiment the test system is HeLa. Briefly: Cytotoxicity against human HeLa cells assessed as cell viability after 48 hrs by MTT assay. The format is functional, cell-based. A digest of the protocol:
(§2)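 A549 and HeLa cells grown in DMEM with non-essential amino acids and 10% FBS at 37 °C, 5% CO2. Subconfluent cells were trypsinized, plated at 1 × 10^4 cells per well in 96-well plates, and exposed to a range of concentrations for 48 h. MTT was added for 1 h, and formazan was dissolved in DMSO and read by absorbance. IC50 is mean ± SD of three independent experiments.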

The test system of a further experiment is A549. Briefly: Cytotoxicity against human A549 cells assessed as cell viability after 48 hrs by MTT assay. It is filed as functional, cell-based. The conditions noted are these: A549, 48 h. The method in brief:
as §2

The next experiment concerns MCF7. Briefly: Cytotoxicity against human MCF7 cells assessed as cell viability after 48 hrs by MTT assay. It is filed as functional, cell-based. The conditions noted are these: MCF7, 48 h. A digest of the protocol: as §1
Another experiment concerns the target T1, Phospholipase A2 (Apis mellifera, UniProt P00630).
T1 sequence (P00630 whole entry): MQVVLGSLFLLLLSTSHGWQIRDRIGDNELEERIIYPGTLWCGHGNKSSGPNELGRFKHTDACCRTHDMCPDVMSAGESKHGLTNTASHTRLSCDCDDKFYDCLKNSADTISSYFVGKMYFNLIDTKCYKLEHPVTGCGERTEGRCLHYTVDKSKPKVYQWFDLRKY
The experiment can be described thus: Inhibition of bee venom phospholipase A2.

Molecules are shown by their SMILES.

For orientation: IC50 means the point on the concentration scale where inhibition reaches its midpoint. For the compound `C=C/C(C)=C\CC/C(C)=C/c1cc(C(=O)N2CCN(CC)CC2)co1`, the half-inhibitory concentration (IC50) came out at 20.4 µM with DU-145; 26.5 µM in the experiment on THP-1; 35.9 µM in the experiment with HeLa; 27.9 µM with A549; 30.3 µM in the experiment with MCF7.
Taken in the same sequence, the figures for `C=C/C(C)=C\CC/C(C)=C/c1cc(C(=O)NCCCNC(=O)c2coc(/C=C(\C)CC/C=C(/C)C=C)c2)co1` were 41.3 µM, 59 µM, 73.4 µM, 69.7 µM and 57.7 µM.
For `C=C/C(C)=C\CC/C(C)=C/c1cc(C(=O)Nc2ccc(C)cc2)co1`, the half-maximal inhibitory concentration (IC50) in the experiment on DU-145 was found to be 56.5 µM; with THP-1, 60.4 µM; with HeLa, 59.5 µM; in the experiment with A549, 63.2 µM; in the experiment on MCF7, 65.3 µM.
As to `C=C/C(C)=C\CC/C(C)=C/c1cc(C(=O)N2CCN(C(c3ccccc3)c3ccccc3)CC2)co1`, the IC50 in the experiment with DU-145 was 16.8 µM; with THP-1, 17.8 µM; in the experiment with HeLa it was 28.5 µM; in the experiment with A549, 24.6 µM; in the experiment with MCF7 it was 26.7 µM.
Taken in the same sequence, the figures for `C=C/C(C)=C\CC/C(C)=C/c1cc(C(=O)N2CCN(C)CC2)co1` were 24.1 µM, 20.8 µM, 30.5 µM, 23.6 µM and 27.9 µM.
On the same counts, the results for `C=C/C(C)=C\CC/C(C)=C/c1cc(C(=O)N2CCN(Cc3ccc4c(c3)OCO4)CC2)co1` are 17.9 µM, 15.9 µM, 44.2 µM, 45.5 µM and 50.8 µM.
Taken in the same sequence, the figures for `C=C/C(C)=C\CC/C(C)=C/c1cc(C(=O)OC)co1` were 59.3 µM, 51.4 µM, 59.4 µM, 89.6 µM and 75.4 µM.
Regarding `C=C/C(C)=C/CC/C(C)=C/c1cc(C(=O)OC)co1`, the concentration for half-maximal inhibition (IC50) was 25.1 µM in the experiment on DU-145; 25.8 µM in the experiment on THP-1; 35.5 µM with HeLa; 28.6 µM with A549; 28.9 µM in the experiment with MCF7.
Taken in the same sequence, the figures for `C=C/C(C)=C/CC/C(C)=C/c1cc(C(=O)O)co1` were 38.9 µM, 39.8 µM, 80.4 µM, 89.7 µM and 74.5 µM.
Taken in the same sequence, the figures for `C=C/C(C)=C\CC/C(C)=C/c1cc(C(=O)N2CCN(c3ccccc3)CC2)co1` were 30.3 µM, 28.6 µM, 32.1 µM, 28.3 µM and 39.8 µM.
As to `C=C/C(C)=C\CC/C(C)=C/c1cc(C(=O)N2CCN(Cc3ccccc3)CC2)co1`, the half-maximal inhibitory concentration (IC50) in the experiment on DU-145 came to 45.3 µM; with THP-1, 50.9 µM; with HeLa, 59.4 µM; with A549 it was 50.7 µM; with MCF7, 53.7 µM.
Regarding `C=C/C(C)=C\CC/C(C)=C/c1cc(C(=O)O)co1`, the 50% inhibitory concentration (IC50) in the experiment on DU-145 was 60.1 µM; against Phospholipase A2 it was 500 µM; in the experiment on THP-1 it was 56.6 µM; with HeLa, 81 µM; with A549, 89.3 µM; in the experiment on MCF7, 61.9 µM.
